Test results taken from ChEMBL document CHEMBL1136715, “Modifications of the ethanolamine head in N-palmitoylethanolamine: synthesis and evaluation of new agents interfering with the metabolism of anandamide” (J Med Chem, 2003).

Tests used:
[1] = molecular target: Cannabinoid receptor 2 (Homo sapiens) (UniProt P34972); assay: Percent inhibition of specific binding of [3H]WIN-55212-2 towards human cannabinoid receptor 2 from Chinese hamster ovary cell membranes at the concentration of 10 uM
How it was run: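 Membranes (40 μg) from human CB2-transfected CHO cells (Ham's F12, 10% FBS, G418) were incubated with 1 nM [3H]-WIN 55,212-2 for 1 h at 30 °C in 50 mM Tris-HCl/MgCl2/EDTA, pH 7.4, with 50 μM PMSF. Bound radioligand was collected on 0.5% PEI-pretreated GF/B filters and counted by liquid scintillation.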

[2] = organism: Rattus norvegicus; assay: Percent inhibition of AEA (N-arachidonoylethanolamine) metabolism in rat brain homogenates using [3H]anandamide as the labeled substrate.; type: functional; set-up: concentration or dose not given beside the values; settings: dose or concentration not given here
How it was run: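 Rat brain membranes with test compound or ethanol carrier and [3H]-AEA (2 μM final) in 10 mM Tris-HCl, 1 mM EDTA, 1% w/v fatty-acid-free BSA, pH 7.6, for 10 min at 37 °C. Ice plus chloroform/methanol (1:1) stopped the reaction, and the methanol/buffer phase was counted with quench correction. Blanks used water in place of homogenate. Values come from at least three experiments.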

[3] = molecular target: Cannabinoid receptor 1 (Homo sapiens) (UniProt P21554); assay: Percent inhibition of specific binding of [3H]CP-55940 towards human cannabinoid receptor 1 from Chinese hamster ovary cell membranes at the concentration of 10 uM
How it was run: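 Membranes (40 μg) from CHO cells stably expressing human CB1 (grown in Ham's F12, 10% FBS, G418) were incubated with 1 nM [3H]-CP55,940 for 1 h at 30 °C in 50 mM Tris-HCl with MgCl2 and EDTA, pH 7.4, plus 50 μM PMSF. Nonspecific binding was defined with 10 μM HU-210. Filtration was on PEI-treated GF/B filters, followed by scintillation counting.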

[4] = organism: Rattus norvegicus; assay: Inhibition of AEA (N-arachidonoylethanolamine) metabolism using rat brain homogenates at pH 6 and at the concentration of 50 uM using [3H]anandamide as the labeled substrate; type: functional
[5] = organism: Rattus norvegicus; assay: Inhibition of AEA (N-arachidonoylethanolamine) metabolism using rat brain homogenates at pH 9 using [3H]anandamide as the labeled substrate; type: functional; settings: dose or concentration not given here
How it was run: (§1)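 Rat brain membranes (adult, minus cerebellum) were homogenized in 20 mM HEPES pH 7.0 with 1 mM MgCl2, washed, preincubated 15 min at 37 °C, and stored at -70 °C. Incubation was with [3H]-AEA (2 μM final) for 10 min at 37 °C at pH 6 or pH 9. Chloroform/methanol stopped the reaction, and [3H]-ethanolamine in the aqueous phase was counted. pI50 and maximal inhibition came from 3–5 experiments (three homogenate preparations) over 3–100 μM (seven concentrations).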

[6] = organism: Rattus norvegicus; assay: Tested for percent inhibition of AEA (N-arachidonoylethanolamine) metabolism in rat brain homogenates using [3H]anandamide as the labeled substrate at 100 uM; type: functional
[7] = organism: Rattus norvegicus; assay: Inhibition of AEA (N-arachidonoylethanolamine) metabolism using rat brain homogenates at pH 6 using [3H]-anandamide as the labeled substrate; type: functional; settings: dose or concentration not given here; how it was run: as §1

Sequence of Cannabinoid receptor 2 (Homo sapiens) (P34972 whole entry): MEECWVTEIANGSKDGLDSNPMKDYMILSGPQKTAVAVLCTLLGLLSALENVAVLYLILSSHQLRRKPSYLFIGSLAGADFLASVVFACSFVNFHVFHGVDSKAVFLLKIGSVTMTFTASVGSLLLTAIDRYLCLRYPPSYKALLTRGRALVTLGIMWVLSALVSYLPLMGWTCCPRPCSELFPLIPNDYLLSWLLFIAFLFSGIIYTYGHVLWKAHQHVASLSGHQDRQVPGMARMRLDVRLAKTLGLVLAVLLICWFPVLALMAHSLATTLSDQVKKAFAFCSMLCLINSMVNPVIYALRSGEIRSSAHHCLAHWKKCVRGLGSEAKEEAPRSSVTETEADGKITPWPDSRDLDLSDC
Sequence of Cannabinoid receptor 1 (Homo sapiens) (P21554 whole entry): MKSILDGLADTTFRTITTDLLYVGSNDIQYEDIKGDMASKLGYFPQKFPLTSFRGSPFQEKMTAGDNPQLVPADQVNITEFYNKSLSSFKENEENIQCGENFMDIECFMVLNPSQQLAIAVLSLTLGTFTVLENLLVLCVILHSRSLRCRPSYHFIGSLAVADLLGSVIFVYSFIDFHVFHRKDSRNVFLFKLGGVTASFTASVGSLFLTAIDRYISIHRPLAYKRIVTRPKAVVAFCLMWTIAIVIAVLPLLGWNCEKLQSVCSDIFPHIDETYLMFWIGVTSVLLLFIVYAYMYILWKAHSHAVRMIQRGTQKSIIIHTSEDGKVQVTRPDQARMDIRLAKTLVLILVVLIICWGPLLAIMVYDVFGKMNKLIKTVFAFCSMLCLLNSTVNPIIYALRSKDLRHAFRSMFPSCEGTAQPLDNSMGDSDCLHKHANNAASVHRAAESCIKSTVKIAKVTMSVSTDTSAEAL

| inhibition [1] [%] | inhibition [3] [%] | Compound | inhibition [2] [%] | inhibition [4] [%] | inhibition [5] [%] | inhibition [6] [%] | inhibition [7] [%] |
| --- | --- | --- | --- | --- | --- | --- | --- |
| 7.4 | 11.1 | CCCCCCCCCCCCCCCC(=O)Nc1ccc(Cl)cc1 | 11 |  |  |  |  |
|  |  | CCCCCCCCCCCCCCCC(=O)NC(C)C | 61 | 4 | 39 |  |  |
| 3.7 | 25.4 | CCCCCCCCCCCCCCCC(=O)NCc1ccc(OC)cc1 |  |  |  | 29 |  |
| 2.7 | 3.3 | CCCCCCCCCCCCCCCC(=O)N(CC)CC |  |  |  | 2 |  |
| 5 | 44.8 | CCCCCCCCCCCCCCCC(=O)Nc1ccc(O)cc1 |  |  |  | 55 |  |
| 14.3 | 30.6 | CCCCCCCCCCCCCCCC(=O)NCCCCl | 27 |  |  |  |  |
| 2 | 24.6 | CCCCCCCCCCCCCCCC(=O)NC(C)(C)C | 0 |  |  |  |  |
| 15.1 | 35.8 | CCCCCCCCCCCCCCCC(=O)NCCBr | 41 |  |  |  |  |
| 10 | 2.8 | CCCCCCCCCCCCCCCC(=O)NCC | 72 |  |  |  |  |
| 13.5 | 25.2 | CCCCCCCCCCCCCCCC(=O)NCCCl | 48 |  |  |  |  |
| 6 | 16 | CCCCCCCCCCCCCCCNC(=O)COC(C)=O | 87 |  |  |  |  |
| 1.3 | 22.8 | CCCCCCCCCCCCCCCC(=O)NCCc1ccccc1 |  |  |  | 19 |  |
| 7.8 | 13.3 | C=CCNC(=O)CCCCCCCCCCCCCCC | 67 |  |  |  |  |
| 3.9 | 8.2 | CCCCCCCCCCCCCCCC(=O)NCCF |  |  |  | 6 |  |
| 3.9 | 40.9 | CCCCCCCCCCCCCCCC(=O)Nc1cccc(O)c1 |  |  |  | 51 |  |
| 6.5 | 2.8 | CCCCCCCCCCCCCCCC(=O)Nc1ccc(C)cc1 |  |  |  | 0 |  |
|  |  | CCCCCCCCCCCCCCCC(=O)NC1CCCCC1 |  |  |  | 11 |  |
| 6.7 | 15.7 | CCCCCCCCCCCCCCCC(=O)NC(C)(C)CO | 0 |  |  |  |  |

| inhibition [1] [%] | inhibition [3] [%] | Compound | inhibition [2] [%] | inhibition [4] [%] | inhibition [5] [%] | inhibition [6] [%] | inhibition [7] [%] |
| --- | --- | --- | --- | --- | --- | --- | --- |
| 8.9 | 18.5 | CCCCCCCCCCCCCCCC(=O)NCC(C)C | 6 |  |  |  |  |
| 4.1 | 7.3 | CCCCCCCCCCCCCCCC(=O)NCC(=O)OC | 100 |  | 100 |  | 75 |
| 6.4 | 15 | CCCCCCCCCCCCCCCC(=O)NCCCO | 61 |  | 81 |  | 45 |
| 6.1 | 14.4 | CCCCCCCCCCCCCCCC(=O)NCCC | 49 |  |  |  |  |
| 12.9 | 11.7 | CCCCCCCCCCCCCCCC(N)=O | 51 |  |  |  |  |
| 0.7 | 4.8 | CCCCCCCCCCCCCCCC(=O)NCc1ccc(C)cc1 | 100 |  |  |  |  |
| 0.5 | 2.8 | CCCCCCCCCCCCCCCC(=O)Nc1ccccc1 | 18 |  |  |  |  |
| 6.5 | 4.9 | CCCCCCCCCCCCCCCC(=O)Nc1ccccc1C | 31 |  |  |  |  |
| 4.2 | 15.5 | CCCCCCCCCCCCCCCC(=O)N1CCOCC1 |  |  |  | 6 |  |
| 12.9 | 19.6 | CCCCCCCCCCCCCCCC(=O)NCCCC | 24 |  |  |  |  |
| 1.1 | 2.2 | CCCCCCCCCCCCCCCC(=O)NC(c1ccccc1)c1ccccc1 |  |  |  | 0 |  |
| 0.1 | 0.7 | CCCCCCCCCCCCCCCC(=O)Nc1ccc2ccccc2c1 | 28 |  |  |  |  |
| 5.2 | 18.1 | CCCCCCCCCCCCCCCC(=O)NOC | 46 |  |  |  |  |
| 2.7 | 10.8 | CCCCCCCCCCCCCCCC(=O)Nc1ccccc1O |  |  |  | 53 |  |
|  | 2.5 | CCCCCCCCCCCCCCCC(=O)NC | 100 |  |  |  |  |
| 6.4 | 0.3 | CCCCCCCCCCCCCCCC(=O)N(C)C |  |  |  | 30 |  |
|  |  | CCCCCCCCCCCCCCCC(=O)NCCO | 78 |  | 100 |  | 62 |
| 9.5 | 27.1 | CCCCCCCCCCCCCCCC(=O)NC1CCCC1 |  |  |  | 43 |  |

| Compound | inhibition [1] [%] | inhibition [3] [%] | inhibition [2] [%] | inhibition [4] [%] | inhibition [5] [%] | inhibition [6] [%] | inhibition [7] [%] |
| --- | --- | --- | --- | --- | --- | --- | --- |
| CCCCCCCCCCCCCCCC(=O)NC1CC1 | 16.3 | 12.8 | 57 |  |  |  |  |
